Measurements as given in ChEMBL document CHEMBL3608234, “Synthesis and antiviral evaluation of a novel series of homoserine-based inhibitors of the hepatitis C virus NS3/4A serine protease” (Bioorg Med Chem Lett, 2015).

What was measured:
[1] = Inhibition of full length HCV 1b Con1 NS3/4A protease using HiLyte Fluor 610 peptide substrate by biochemical FRET assay; parameters: species or system Hepatitis C virus (isolate Con1)
Summary of the method: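 Fluorescence (FRET) protease assay on full-length genotype 1b Con1 HCV NS3/4A with HiLyte Fluor 610 peptide substrate; IC50 from percent inhibition versus concentration by four-parameter sigmoidal non-linear regression.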

Hepatitis C virus = test: Antiviral activity against HCV Con1 infected in human GS4.1 cells containing HCV Con1 subgenomic replicon assessed as reduction in NS5A protein expression by ELISA method; type: functional, cell-based, Hepacivirus hominis; conditions: genotype 1b Con1
Summary of the method: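 Huh-7 cells carrying HCV Con1 subgenomic replicon (GS4.1); replication followed as NS5A protein expression by ELISA; EC50 from 50% inhibition versus concentration data fitted by four-parameter sigmoidal non-linear regression.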

[2] = Cytotoxicity against human GS4.1 cells assessed as induction of cell death; type: cell-based
Summary of the method: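 GS4.1 cells (Huh-7 with Con1 subgenomic replicon); CC50 taken as concentration giving 50% cell death, from death versus concentration data relative to blank control.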

[3] = Intrinsic clearance in rat liver microsomes incubated for 2 hrs; type: ADME; conditions: read-out: CLH
[4] = Clearance in rat liver S9 fraction incubated for 2 hrs; type: ADME, subcellular; conditions: read-out: CLH
Summary of the method: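 Rat liver S9 fraction incubation for 2 h; mean clearance from n = 2.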

Hepatocyte = test: Clearance in rat cryopreserved hepatocytes incubated for 2 hrs; type: ADME, cell-based
[5] = Intrinsic clearance in dog liver microsomes incubated for 2 hrs; type: ADME, Canis lupus familiaris; conditions: read-out: CLH
[6] = Intrinsic clearance in Cynomologus monkey liver microsomes incubated for 2 hrs; type: ADME, Macaca fascicularis; conditions: cynomolgus monkey, read-out: CLH
[7] = Intrinsic clearance in human liver microsomes incubated for 2 hrs; type: ADME; conditions: read-out: CLH
[8] = Cmax in Sprague-Dawley rat at 10 mg/kg, po; type: ADME, organism-based; parameters: dose 10 mg/kg, route oral; conditions: in vivo
[9] = Tmax in Sprague-Dawley rat at 10 mg/kg, po; type: ADME, organism-based; conditions: in vivo
[10] = AUCt in Sprague-Dawley rat at 10 mg/kg, po; type: ADME, organism-based; conditions: in vivo
Summary of the method: (§1)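 Male Sprague–Dawley rats were dosed intravenously at 2 mg/kg or orally at 10 mg/kg. Plasma concentration–time data were used to derive AUC to last time point (AUCt) and AUC extrapolated to infinity, reported in ng·h/mL.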

[11] = AUC (infinity) in Sprague-Dawley rat at 10 mg/kg, po; type: ADME, organism-based; parameters: dose 10 mg/kg, route oral, time infinity; conditions: in vivo; summary of the method: as §1
[12] = Half life in Sprague-Dawley rat at 10 mg/kg, po; type: ADME, organism-based; conditions: in vivo
[13] = Drug elimination in Sprague-Dawley rat at 10 mg/kg, po; type: ADME, organism-based; conditions: in vivo
[14] = Clearance in Sprague-Dawley rat at 10 mg/kg, po; type: ADME, organism-based; conditions: in vivo
Rattus norvegicus = test: Volume of distribution in Sprague-Dawley rat at 10 mg/kg, po; type: ADME, organism-based; conditions: in vivo
[15] = Oral bio availability in Sprague-Dawley rat at 10 mg/kg; type: ADME, organism-based; conditions: in vivo
[16] = Cmax in Sprague-Dawley rat at 2 mg/kg, iv; type: ADME, organism-based; parameters: dose 2 mg/kg, route intravenous; conditions: in vivo
[17] = Tmax in Sprague-Dawley rat at 2 mg/kg, iv; type: ADME, organism-based; conditions: in vivo
[18] = AUCt in Sprague-Dawley rat at 2 mg/kg, iv; type: ADME, organism-based; conditions: in vivo; summary of the method: as §1
[19] = AUC (infinity) in Sprague-Dawley rat at 2 mg/kg, iv; type: ADME, organism-based; parameters: dose 2 mg/kg, route intravenous, time infinity; conditions: in vivo; summary of the method: as §1
[20] = Half life in Sprague-Dawley rat at 2 mg/kg, iv; type: ADME, organism-based; conditions: in vivo
[21] = Drug elimination in Sprague-Dawley rat at 2 mg/kg, iv; type: ADME, organism-based; conditions: in vivo
[22] = Clearance in Sprague-Dawley rat at 2 mg/kg, iv; type: ADME, organism-based; conditions: in vivo
[23] = Volume of distribution in Sprague-Dawley rat at 2 mg/kg, iv; type: ADME, organism-based; conditions: in vivo

Compound: COc1ccc2c(OCC[C@@H]3NC(=O)N(C)CCCC/C=C\[C@@H]4C[C@@]4(C(=O)NS(=O)(=O)C4(C)CC4)NC3=O)cc(-c3nc(C(C)C)cs3)nc2c1Cl
- IC50 [1]: 1.7 nM
- EC50 (Hepatitis C virus): 28.7 nM
- CC50 [2]: 37400 nM
- microsomal CLint [3]: 20.7 µL/min/mg
- microsomal CLint [4]: 7.6 µL/min/mg
- CLH (Hepatocyte): 12.6 µL/min/mg
- microsomal CLint [5]: 19.5 µL/min/mg
- microsomal CLint [6]: 480 µL/min/mg
- microsomal CLint [7]: 215 µL/min/mg
- Cmax [8]: 798 ng/mL
- Tmax [9]: 0.75 h
- AUC(0-t) [10]: 2060 ng·h/mL
- AUC(0-inf) [11]: 2350 ng·h/mL
- half-life [12]: 2.53 h
- k el [13]: 7.78e-05 s⁻¹
- CL/F [14]: 72.4 mL/min/kg
- Vd (Rattus norvegicus): 16.04 L/kg
- bioavailability [15]: 27%
- Cmax [16]: 2670 ng/mL
- Tmax [17]: 6.6 min
- AUC(0-t) [18]: 1520 ng·h/mL
- AUC(0-inf) [19]: 1510 ng·h/mL
- half-life [20]: 1.25 h
- k el [21]: 0.000158 s⁻¹
- clearance [22]: 22.1 mL/min/kg
- Vd [23]: 2.42 L/kg
